CSC inhib = cancer stem cell viability inhibitors, primary screen, luminescence; cancer stem cell-like cells viability; inhibition, % at 7.5 µM; 300,000 compounds, 1.1% hits; AID 2717, 2010; in the data active = inhibition above about 75%; inconclusive = no clear call, values can overlap the other calls; tested in HMLE shEcad cells
T cruzi inh = inhibitors of intracellular T. cruzi growth, primary screen, luminescence, NIH3T3 host cells. inhibition, % (concentration not given with the values). T. cruzi beta-gal in NIH3T3, 90 h. 300,000 compounds, 1.4% hits;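 active = mean inhibition across valid replicates above about 55%, limit read from the data; inconclusive = mean below that limit but half or more replicates reach it; inactive = mean below it, under half of replicates reach it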;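 also: signal also drops with host cell toxicity which is not excluded here; 0% = plate median of DMSO wells and 100% = zero luminescence signal; higher percent means less beta-gal luminescence so fewer parasites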
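compound dosing = single 50 nL compound addition per well in DMSO | material = NIH/3T3 host cells with β-galactosidase reporter T. cruzi | input = 5,000 host fibroblasts per well | timing = ≥90 h infection period, 3 h prior cell attachment | read-out basis = percent inhibition of parasite-derived β-gal signal | detection = GalScreen β-gal luminescence, detergent lysis, 60 min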
TAG inh = inhibitors of triacylglycerol accumulation, primary screen, cell-based, uHTS, fluorescence, H9c2 | H9c2 cells, Nile Red lipid (TAG) fluorescence; cells loaded with 200 µM oleic acid | inhibition, % at 12.5 µM | 230,000 compounds, 0.66% hits | AID 651582, 2012;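 active = pattern-corrected inhibition of lipid staining of at least 50% with the nuclear-stain viability signal not falling by more than 50%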;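 also: 0% = DMSO wells and 100% = triacsin C control wells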
A1 inh = caspase 3/7 activation in MEF A1-2A-BIM cells, primary screen, A1 inhibitor project, cell-based, luminescence, HTS. Caspase-Glo 3/7 luminescence, 3 h; percent of clofoctol response, vehicle zero. 330,000 compounds, 0.066% hits. caspase activation, % (concentration not given with the values);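 active = over half of replicate activation scores above 10%, or exactly half above 10 with the replicate mean above 10; inconclusive = replicate mean below 10 yet half the replicates above 10; inactive = over half of replicates below 10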
Beta apoptosis = inhibitors of cytokine-induced beta cell apoptosis, primary screen, luminescence | INS-1E cytokine-induced death, ATP luminescence, 48 h; percent of positive-control rescue, neutral wells zero | protection from apoptosis, % (concentration not given with the values) | 300,000 compounds, 0.8% hits | AID 435005, 2010;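 active = Every replicate reaches about 75%, or at least half do and their mean reaches it too, limit read from the data; inconclusive = At least half of replicates reach the limit but their mean does not; inactive = Under half of replicates reach the limit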;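 also: 0% = cytokine-treated negative control wells and 100% = positive control rescue; higher means more ATP so stronger rescue from cytokine killing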
Calb FLC = C. albicans growth inhibition with fluconazole, primary screen, CaCi-2 strain, Alamar Blue fluorescence. growth inhibition, % (concentration not given with the values). 300,000 compounds, 0.57% hits. AID 1979, 2009. C. albicans CaCi-2 (fluconazole-resistant clinical isolate) + fluconazole, 48 h;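 active = growth inhibition above about 58% in most replicates, limit read from the data, passing the limit was not always enough; inconclusive = exactly half the replicates above a set limit; inactive = most replicates below a set limit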;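 also: all wells also contain fluconazole at 8 µg/ml as a sub-toxic cotreatment; 0% = median of DMSO wells and 100% = median of geldanamycin control wells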
* hit, by the source's call; ? = inconclusive; / = not tested or not shown; + = active, no number. This is a sample that favours compounds with a hit; in the whole collection about 3.1% have one here.

SMILES | CSC inhib | T cruzi inh | TAG inh | A1 inh | Beta apoptosis | Calb FLC
CCN1CCN(c2ccc(S(=O)(=O)N3CCOCC3)cc2NC(=O)C(C)Oc2cccc(Cl)c2)CC1 (stereo not given) | -10 | 30 | 10 | -1 | 0 | -13
Cc1ccc(NC(=O)COC(=O)c2oc3ccccc3c2C)cc1S(=O)(=O)N1CCOCC1 | / | / | -59 | / | / | /
Cc1cnc(C(=O)OCC(=O)Nc2cc(Cl)ccc2C#N)cn1 | / | / | 6 | 1 | -1 | /
O=c1cc(-c2cccc(Br)c2)oc2cccc(O)c12 | 2 | -8 | / | -1 | 0 | -8
C=CCNc1nc(C)c(CNc2c(C)cc(C)cc2C)nc1C#N | 11 | 32 | / | 0 | 5 | 11
COc1cccc(/C=N/NC(=O)c2c(C)nc3ccc(Cl)cn23)c1O | 71 | 20 | / | 0 | 123* | 104*
O=C(c1ccccc1)N1N=C(c2ccccc2)CC1c1ccccc1O (stereo not given) | -4 | 33 | / | -1 | 9 | -1
Oc1ccccc1Nc1nc(NCc2ccccc2)c2ccccc2n1 | 103* | 40 | 15 | 1 | 11 | 50
O=S(=O)(c1ccccc1)N(CC(F)(F)F)c1ccc(C(O)(C(F)(F)F)C(F)(F)F)cc1 | / | / | -32 | / | / | /
Cc1ccc(NS(=O)(=O)c2cc3c4c(cccc4c2)C(=O)NC3=O)cc1C | 79* | 16 | 4 | 0 | 14 | -6
COc1ccc(C)cc1N1C(=N)/C(=C2/Nc3ccccc3S2)C(c2ccccc2)C1=O (stereo not given) | 112* | / | / | 1 | -3 | /
C/C(=N\Nc1ccc(F)cc1F)c1ccc(Br)s1 | 0 | -15 | -2 | -1 | 3 | 102*
O=Cc1cc(CCC(=O)O)ccc1O | -9 | 4 | 2 | 2 | -7 | 0
CC(=O)N(C)Cc1ccc(C(=O)CCl)cc1 | -2 | 74* | 11 | 1 | 3 | ?
CC(NC(=O)CN1CCOCC1)c1ccc(F)cc1 (stereo not given) | -8 | 0 | / | 0 | -9 | -5
COCC(COS(N)(=O)=O)Cc1ccccc1 (stereo not given) | -6 | -35 | -21 | -1 | / | -2
O=C(NC12CC3CC(CC(C3)C1)C2)c1ccc(-c2cccc(Cl)c2)o1 | 95* | 44 | / | 1 | 16 | -5
COCCN(C(=O)CSc1nnc(-c2cccc(C)c2)n1C)c1c(N)n(Cc2ccccc2)c(=O)[nH]c1=O | -8 | / | -10 | 0 | -2 | 113*
O=Nc1c(O)n(Cc2cccc(Cl)c2)c2ccccc12 | 2 | 13 | -28 | 0 | -8 | 84*
CC(C)c1ccc2oc(-c3cc(N)ccc3O)nc2c1 | 15 | 60* | / | -6 | 14 | ?
Oc1ccc(C[C@@H]2CNC(=S)N2CCCCC2CCCCC2)cc1 | 115* | 33 | 4 | 1 | -3 | -16
COc1ccc(/C=C/C(=O)OC2CCCCC2CN(C)C)cc1 (stereo not given) | 12 | 28 | 2 | 0 | 0 | -5
Oc1c(I)cc(Cl)c2cccnc12 | 84* | -3 | 22 | 1 | 7 | /
CCN(CC)CCOc1ccc(/C(=C(/Cl)c2ccccc2)c2ccccc2)cc1 | 101* | 40 | 19 | 0 | 33 | /
CCCc1ccc(OCC(=O)Nc2cc(S(=O)(=O)CC)ccc2O)cc1 | -6 | -4 | 18 | 0 | -14 | 90*
SMILES | CSC inhib | T cruzi inh | TAG inh | A1 inh | Beta apoptosis | Calb FLC
Cc1c(C(=O)NCc2ccccc2)oc2ccc(S(=O)(=O)N3CCC4(CC3)OCCO4)cc12 | 8 | 8 | -6 | 0 | 2 | 3
O=c1oc2cc(O)ccc2cc1-c1nc2c(s1)CCc1ccccc1-2 | 83* | / | -78 | -1 | 0 | /
CC(=O)O/N=C/c1c(N2CCOCC2)n(C)c2ccccc12 | -15 | 61* | / | 0 | 1 | 99*
CCN(CC)c1ccc(/C=C2\CCC(/C=C(\C#N)C(=O)Nc3ccccc3F)=C2N2CCOCC2)cc1 | / | 9 | / | / | / | ?
COc1ccc(NS(=O)(=O)c2cc(NC(=O)c3ccc(=O)[nH]c3)ccc2N2CCCC2)cc1 | 133* | -14 | 34 | 2 | 1 | 12
O=C(SCc1c(O)c2ccccc2oc1=O)c1ccccc1 | / | / | -7 | / | / | /
Cc1sc2ncnc(NCC(O)c3ccc([N+](=O)[O-])cc3)c2c1C (stereo not given) | -7 | 26 | / | 1 | 79* | 24
CC(=O)N(CCC(Cc1ccccc1)c1ccc2c(c1)OCO2)Cc1ccc(Cl)cc1 (stereo not given) | -5 | 64* | -15 | 0 | 0 | 0
CCOC(=O)Cn1c2c(c(=N)c3c1CCC3)CCC2 | -10 | -11 | 9 | -1 | -5 | 11
Cc1cc(O)ccc1NC(=S)NC(=O)c1cncc(Br)c1 | 22 | -33 | / | 1 | 6 | 87*
Cc1nn(-c2ccccn2)c2nc(-c3cccs3)cc(C(=O)NCc3ccco3)c12 | 11 | 10 | / | 0 | 4 | 2
O=C(O)c1ccc(N2C(=O)CSC2=S)cc1 | -9 | -30 | 5 | 0 | -2 | 4
CCOC(=O)CCCCCC(=O)Nc1ccc2c(c1)C(=O)N([C@@H](C)CO)C[C@H](C)[C@H](CN(C)C(=O)Nc1ccc(F)cc1)OCCCC[C@H](C)O2 | / | / | 1 | / | / | /
Cn1c(N2CCOCC2)c(/C=N/OC(=O)c2cccnc2Cl)c2ccccc21 | / | 7 | -3 | / | / | -30
NS(=O)(=O)c1ccc(N/N=C2/CCCCC2C2CCCCC2)c([N+](=O)[O-])c1 (stereo not given) | + | 40 | / | 3 | 76* | 15
Cn1nc(C(C)(C)C)cc1C(=O)N1CCCCC1c1cc(C(=O)N2CCOCC2)no1 (stereo not given) | / | / | -13 | / | / | /
CCOc1ccc(S(=O)(=O)N2CCN=C2c2ccccc2)cc1 | 117* | -7 | 9 | 0 | 5 | -7
CCOc1ccc(-n2c(=O)c3sccc3n(CC(=O)NC3CCCCC3)c2=O)cc1 | -18 | -12 | / | 0 | -1 | 1
c1ccc2c(NCC3CCCO3)nc(N3CCOCC3)nc2c1 (stereo not given) | -18 | 3 | 16 | 1 | -2 | -33
O=C(CCNC(=O)c1ccccc1Cl)Nc1ccc(S(=O)(=O)Nc2nccs2)cc1 | -15 | / | -6 | -1 | 5 | /

High-throughput results (PubChem)
